# Bioassay records as filed in PubChem.
# SIAE inh = inhibitors of human sialic acid acetylesterase SIAE; SIAE FP-Rh probe binding, fluorescence polarization; inhibition, % at 9.66 µM; hit rate 0.69% among 370,000; AID 1053197;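 active = inhibition above a cutoff: mean of compounds within the control limits plus 3 SD of those, cut at about 17% in these data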;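 note: 0% = plate median of compound wells and 100% = probe without SIAE protein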
# PRMT1 inh = blocks human protein arginine methyltransferase 1; Q99873; recombinant PRMT1, activity-based probe fluorescence polarization; inhibition, % at 2.79 µM; hit rate 1.3% among 370,000;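 active = inhibition above about 21% made by adding two undisclosed values, limit read from the data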
# Target sequence (Q99873 whole entry, looked up): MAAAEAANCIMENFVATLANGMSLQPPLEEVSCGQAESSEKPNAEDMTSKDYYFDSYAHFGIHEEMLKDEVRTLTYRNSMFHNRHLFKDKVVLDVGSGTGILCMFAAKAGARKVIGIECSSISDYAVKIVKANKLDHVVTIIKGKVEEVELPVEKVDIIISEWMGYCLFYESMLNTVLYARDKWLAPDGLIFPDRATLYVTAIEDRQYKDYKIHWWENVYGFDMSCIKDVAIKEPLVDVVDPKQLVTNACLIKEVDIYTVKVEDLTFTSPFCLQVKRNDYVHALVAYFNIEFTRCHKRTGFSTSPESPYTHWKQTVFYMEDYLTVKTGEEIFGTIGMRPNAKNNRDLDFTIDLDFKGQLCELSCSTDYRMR
# TCR CD3 inh = inhibitors of human TCR-CD3 interaction | inhibition, % at 9.4 µM | TAMRA-labeled TCR probe fluorescence, biochemical | hit rate 0.37% among 360,000;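 note: recombinant mutant TCR 2C K166C tagged with TAMRA read by polarization; 0% = receptor in buffer alone and 100% = receptor with positive control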
# HTRA1 inh = HTRA1 (human) protease inhibition; Q92743; recombinant HTRA1, FP-rhodamine activity-based probe, fluorescence polarization; inhibition, % at 5.96 µM; hit rate 0.5% among 340,000; AID 504803; in the data active = inhibition above about 36%;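 note: 0% = enzyme with DMSO and 100% = wells lacking enzyme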
# ABHD4 inh = ABHD4 (mouse) inhibition, primary FP screen; Q8VD66; purified mABHD4, FP-Rh probe fluorescence polarization; inhibition, % at 8.92 µM; hit rate 0.54% among 370,000;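 active = inhibition exceeding the mean over every tested compound plus 3 SD, cut at about 30% in these data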;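 note: 0% = plate median of compound wells and 100% = S159A mutant with DMSO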
#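 Assay system: wild-type mouse ABHD4 protein; compound: single nominal dose of 8.92 µM, 0.89% DMSO final; schedule: 45 min + 60 min at 25 °C; measured by: FP readout, ex 525 nm / em 598 nm; evaluation: % inhibition of FP-Rh probe binding versus controls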
# BSA TAMRA ctr = interferes with TAMRA-BSA probe, flagging TCR-CD3 hits; inhibition, % at 9.4 µM; TAMRA-labeled BSA probe fluorescence counterscreen; AID 652035; hit rate 10% among 1,200; shares compounds with TCR CD3 inh; in the data active = inhibition above about 23%;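 note: 0% = buffer low control and 100% = reference high control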
# TCR-CD3 inh conf = TCR-CD3 interaction inhibition, confirmation; hit rate 48% among 1,200; TAMRA-labeled TCR probe fluorescence binding assay; inhibition, % at 9.4 µM; shares compounds with TCR CD3 inh
# An asterisk follows results filed as active; / = no result shown. Hits are enriched below; roughly 2.5% of the tested compounds scored in any of these assays. Cut-off read from the data, not from the text of the source, unless noted: active = inhibition above about 19%; inactive = the rest.
SMILES,SIAE inh,PRMT1 inh,TCR CD3 inh,HTRA1 inh,ABHD4 inh,BSA TAMRA ctr,TCR-CD3 inh conf
O=C(/C=C/c1ccccc1)Nc1cccc(C(=O)NCCCCc2ccccc2)c1,-151,5,44*,-108,-93,7,16
Cc1ccc(S(=O)(=O)N(C)c2ccc(OCC(=O)Nc3nc4ccccc4s3)cc2)cc1,-31,-1,21*,-49,-13,5,0
Cc1ccc(NC(=O)Cc2ccc(OC(F)F)cc2)c(S(=O)(=O)N2CCOCC2)c1,-1,3,/,/,5,/,/
C[C@H]1CCCCO[C@H](CN(C)C(=O)Nc2ccc(F)cc2)[C@@H](C)CN([C@@H](C)CO)C(=O)c2cc(NC(=O)Nc3ccc4c(c3)OCO4)ccc2O1,11,6,0,-5,-1,/,/
COc1ccc2ccccc2c1C=Nn1c(-c2cc(-c3ccccc3)n[nH]2)n[nH]c1=S,3,11,/,/,6,/,/
O=C(O)c1ccccc1N/N=C/C1=C(N2CCOCC2)C(=C\c2ccccc2)/CC1,8,13,20*,12,29,-10,-2
COc1ccc(C2CC(=O)C(c3cccc(Cl)c3)=CN2Cc2ccccc2)cc1 (stereo unspecified),-2,-7,4,/,-18,/,/
COc1ccc(S(=O)(=O)N(C)C[C@H]2Oc3ccc(NC(=O)Nc4ccc(C(F)(F)F)cc4)cc3C(=O)N([C@H](C)CO)C[C@@H]2C)cc1,-201,0,34*,-113,-109,24*,47*
CCN(CC)c1ccc(/C=C/c2ccc3ccc(OC)cc3[n+]2CC)cc1,-144,0,-25,-87,-233,/,/
COc1ccccc1C(=O)Nc1ccc(S(=O)(=O)Nc2cc(C)nc(C)n2)cc1,-12,-2,6,1,-8,/,/
CN(C)S(=O)(=O)c1cccc(NC(=O)COC(=O)c2cccc(S(=O)(=O)N3CCc4ccccc4C3)c2)c1,-7,0,42*,-32,-43,26*,54*
O=C(NCc1ccccc1F)C1CC(=O)N(Cc2ccco2)C1 (stereo unspecified),0,0,42*,5,-9,3,2
O=C(NNC(=O)OCc1ccccc1)OCc1ccccc1,13,1,111*,3,9,-8,-3
COC(=O)[C@@]1(Cc2ccc(F)cc2)[C@H]2c3cc(C(=O)N4CCCC4)n(Cc4ccc(S(C)(=O)=O)cc4)c3C[C@H]2CN1C(=O)c1ccccc1,1,-1,9,/,6,/,/
Cc1ccc(-c2ccc(/C=N/N3C(=O)C4C5C=CC(CC5)C4C3=O)o2)c([N+](=O)[O-])c1 (stereo unspecified),9,3,22*,-10,15,3,1
O=C(NC(NC(=S)Nc1cccc(Cl)c1)C(Cl)(Cl)Cl)OCc1ccccc1 (stereo unspecified),-19,1,24*,-85,-122,6,4
Cc1nn(CC(=O)NC(=O)NC2CCCC(C)C2C)c(=O)c(C#N)c1C (stereo unspecified),4,8,24*,-1,-6,-4,-3
O=C1NC(=O)C(c2ccc(Cl)cc2Cl)N1 (stereo unspecified),1,-6,-3,0,-1,/,/
Cc1ccc(NC(=S)Nc2ccc(C(C)C)cc2)cc1S(=O)(=O)N1CCCCCC1,-103,7,22*,-63,-56,1,14
CC(=O)c1cc(-c2ccc([N+](=O)[O-])cc2)c(=O)n2c1CCC2,2,-2,/,/,2,/,/
O=C(Nc1ccc2ccccc2c1)NC1CCCCN(Cc2ccc(Cl)cc2)C1=O (stereo unspecified),1,-1,/,/,0,/,/
COc1ccc(C(=O)NNC(=S)NC(=O)c2cccs2)cc1,4,-6,23*,2,-5,3,30*
Cc1ccc(C(=O)C2CCN(CC(=O)N3CCOCC3)CC2)cc1,-4,3,/,/,1,/,/
CC(=O)Nc1ccc(C23CC4CC(CC(C4)C2)C3)cc1,-2,-1,-5,-25,-14,/,/
COC(=O)[C@H](C(C)C)N(Cc1cn(CC2CCCCC2)nn1)S(=O)(=O)c1ccc(F)cc1Br,7,-3,/,/,-2,/,/
SMILES,SIAE inh,PRMT1 inh,TCR CD3 inh,HTRA1 inh,ABHD4 inh,BSA TAMRA ctr,TCR-CD3 inh conf
CC(=O)NNc1nc2ccccc2s1,7,3,-1,3,11,/,/
NC(c1csc(NC(=O)Nc2ccc(OC(F)(F)F)cc2)n1)C1CCCCC1 (stereo unspecified),-6,0,-2,/,3,/,/
CCOC(=O)C1CCCN(C2CC(=O)N(c3ccc(C)cc3)C2=O)C1 (stereo unspecified),4,19,-3,-1,4,/,/
O=C(NNC(=O)c1ccc(O)cc1O)c1ccc(-c2ccccc2)cc1,2,-2,28*,24,4,-9,22*
Cc1cc(NS(=O)(=O)c2ccc(NC(=S)NC(=O)c3cccnc3)cc2)no1,-2,4,46*,8,-7,2,2
COCCNC(=S)Nc1ccc(N2CCOCC2)c(S(=O)(=O)Nc2ccc(Cl)cc2)c1,-3,10,-1,-8,3,/,/
CS/C(N)=N/N=C/c1cc(Br)cc(Br)c1O,-2,-3,35*,20,-3,14,36*
NC1=NC[C@H](Cc2ccc(O)cc2)N1CCc1cccc(F)c1,7,0,33*,-5,5,2,5
CNc1ccccc1,0,-1,1,-1,4,/,/
CNC(=S)NNC(=O)c1cccn(Cc2cccc(C(F)(F)F)c2)c1=O,5,-4,26*,5,3,-1,25*
O=[N+]([O-])c1ccc2c(c1)/C(=N\O)c1ccccc1-2,-22,-1,1,-7,-5,/,/
C=CC(=O)NC1CCCCN(CC)C1=O (stereo unspecified),-6,5,/,/,-1,/,/
Cc1cccc(C(=O)NNC(=O)c2ccco2)c1O,13,0,19*,-2,0,-5,12
COC(=O)c1cc(-c2cccc(OCc3ccccc3)c2)c(=O)n2c1CCC2,-2,4,/,/,-12,/,/
Cc1cc(C)cc(N(CC(=O)NC2CCC(C)CC2)S(=O)(=O)c2ccc(C)c(C)c2)c1 (stereo unspecified),2,-1,/,/,7,/,/
Cc1onc(-c2ccccc2)c1C(=O)NN=Cc1cc(Cl)cc(Cl)c1O,8,-1,27*,/,13,-12,34*
C=CCc1cccc(C=NNC(=O)c2ccco2)c1O,1,0,/,/,-4,/,/
O=C(OC12CCCN(C1)/C(=C/c1ccccc1)C2)c1ccc(Cl)cc1 (stereo unspecified),-1,-5,/,/,-1,/,/
Cc1ccccc1C(=O)NC(=S)NC1CCSC1=O (stereo unspecified),17,4,-4,4,-2,/,/
O=C(NC(=O)c1ccccc1F)OCc1ccc(Cl)cc1Cl,-1,-2,28*,-6,-18,-1,3
O=C(N/N=C/c1ccoc1)c1cc(O)cc(O)c1,9,10,20*,13,16,-4,23*
COC(=O)C1=C(CSc2nc3c(cc2C#N)CN(C)CC3)OC(N)=C(C#N)C1c1ccc(F)cc1 (stereo unspecified),7,13,20*,19,14,-3,0
